Screening results deposited in PubChem by several laboratories.
The full list was thinned out, with hits kept by preference.
Bfl-1 A1 inh: inhibitors of the anti-apoptotic protein A1, read as caspase activation; MEF A1-2A-BIM cells, Caspase-Glo 3/7 luminescence, 3 h; percent of clofoctol response, vehicle zero; caspase activation, % (test concentration not listed); 330,000 compounds, 0.066% hits;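 active = over half of replicate activation scores above 10%, or exactly half above 10 with the replicate mean above 10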
UPR XBP1 act: activators of adaptive arm of unfolded protein response (XBP1); activation, % at 20 µM; CHO-XBP1 luciferase reporter, IRE1-XBP1 UPR activation, luminescence; percent of tunicamycin response, DMSO as zero; 330,000 compounds, 0.33% hits;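 active = versus positive control, 20 µM dose yields 30% or more activation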;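 note: 100% = tunicamycin at 10 µg/mL and 0% = DMSO only wells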
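Material: CHO cell line with stable XBP1 luciferase reporter; schedule: 16-18 h cell attachment at 37 °C, then 6 h compound exposure; signal: glow luminescence from Steady-Glo reagent; medium: serum-containing F12 medium, 10% FBS; benchmarks: tunicamycin 10 µg/mL and vehicle-only wells; read-out: percent activation relative to tunicamycin reference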
CHOP inh: blocks CHOP induction under ER stress. CHO-K1 CHOP-promoter luciferase, tunicamycin-induced, 15-18 h. inhibition, % at 10 µM. 220,000 compounds, 3.8% hits. AID 2732;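 active = compounds that reduced the stress-induced luciferase reporter signal by more than about 70% of percent inhibition, limit read from the data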;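 note: 0% = tunicamycin plus vehicle and 100% = wells without tunicamycin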
CHOP UPR activ: apoptotic UPR (CHOP) activation; activation, % at 10 µM; AID 449763; 330,000 compounds, 0.34% hits; CHO-CHOP luciferase reporter, luminescence; percent of tunicamycin response over DMSO baseline;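 active = at 10 µM dose, activation of 40% or more, normalized to positive control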;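 note: 100% = tunicamycin at 10 µg/mL and 0% = DMSO alone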
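Evaluation: % reporter activation, DMSO baseline versus tunicamycin full activation; System: CHO-CHOP luciferase reporter cell line; Input: 500 cells/well; Incubation: 6 h compound treatment, 37 °C; Measured by: Steady-Glo luciferase luminescence; Dosing: one dose, 10 µM in 0.5% DMSO; Buffer or medium: F12 medium, 10% FBS; Benchmarks: positive tunicamycin 10 µg/mL, negative DMSO alone.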
Numbers without * were called inactive; / = no result given.

SMILES	Bfl-1 A1 inh	UPR XBP1 act	CHOP inh	CHOP UPR activ
Cc1ccc(/C=C/C(=O)c2ccccc(=O)c2O)cc1C	2	/	71*	/
CN(C(=O)c1ccc2c(c1)C(=O)N(CCC1=CCCCC1)C2=O)C1CCCCC1	0	3	99*	3
Cc1ccc2c(c1)C(c1ccncc1)=NNC(c1ccc(F)cc1)=N2	0	0	2	2
CC(C)Cn1c(O)c(/C=C2\C=NN=C2c2ccccc2)sc1=S	18*	4	71*	0
O=C(O)CC(c1ccc(Br)cc1)N1Cc2ccccc2C1=O (stereo not drawn)	0	-5	/	1
Cc1ccc(/C=N/Nc2ccc(Cl)nn2)cc1	-1	2	78*	4
CC(C)=CCC/C(C)=C/CNC(=O)C[C@H]1C[C@H](C(=O)N2CCOCC2)[C@@]2(CCC3CCCC3)c3[nH]c4cc(CCC(=O)N(C)C)ccc4c3CCN2C1=O	/	21	/	9
Cc1ccc(Cl)cc1NC(=S)N(Cc1cccs1)C1CCCC1	0	-3	82*	0
Cc1nc(N2CCCCC2C)c2c(C)c(C(=O)Nc3cccc(C(F)(F)F)c3)sc2n1 (stereo not drawn)	0	4	80*	1
COc1ccc(NC(=O)Nc2cccc3c2O[C@@H](CN(C)S(=O)(=O)c2cn(C)cn2)[C@@H](C)CN([C@H](C)CO)C3=O)cc1	0	-1	/	0
Cc1ccc(C)c(N(CC(=O)N/N=C/c2ccc(-c3ccc([N+](=O)[O-])cc3)o2)S(=O)(=O)c2ccccc2)c1	0	-1	82*	-2
COCCN(C(=O)CSc1nnc(-c2ccccc2F)o1)c1c(N)n(CC(C)C)c(=O)[nH]c1=O	0	-3	/	-1
Cc1c(C(=O)Nc2ccc(F)cc2)oc2ccc(S(=O)(=O)N3CCCC3)cc12	0	-2	18	-1
Cn1cccc1C(=O)OCc1cc(Cl)cc2c1OCOC2	-3	3	73*	5
Cc1cc(CC(C)C)n(-c2nc3ccccc3c(=O)n2OCC(=O)N(C)C)n1	0	0	-7	10
Cc1ccc(NCc2ccccc2OCc2ccccc2F)cc1	0	0	85*	0
NNC(=O)c1ccc(COc2ccc3c(c2)CCC3)o1	0	-1	5	1
Cc1cccc(C)c1Nc1c(-c2ccccn2)nc2ccccn12	0	4	71*	8
Cc1cccn2c(=O)c3cc(C(=O)NC4CCCC4)n(C)c3nc12	0	7	/	3
O=C(c1cccc(F)c1)N1CCN(c2cc(N3CCCCC3)c(F)cc2[N+](=O)[O-])CC1	0	-2	73*	1
c1ccc(-c2ccccc2OCCOCCN2CCOCC2)cc1	1	-4	/	1
NC(=O)c1ccsc1NC(=O)COC(=O)Cc1c[nH]c2ccccc12	0	-2	/	2
COc1ccc(-c2cc3nc(C)c(CCC(=O)NCc4ccco4)c(C)n3n2)c(OC)c1	0	-1	15	1
CCn1c(SCc2nc3scc(-c4ccccc4)c3c(=O)[nH]2)nnc1-c1ccc(Cl)cc1	0	1	93*	-1
O=[N+]([O-])c1ccc(CSc2nc3ccccc3o2)cc1	-4	2	84*	1
SMILES	Bfl-1 A1 inh	UPR XBP1 act	CHOP inh	CHOP UPR activ
CCc1ccc(NC(=O)CSc2nnc(CNC(=O)c3cccs3)o2)cc1	0	-1	/	2
COCCn1c(=O)c2ccccc2c2ccccc2c1=O	1	2	13	1
Cc1noc(C)c1COc1ccc(C(=O)NCc2cccs2)cc1	2	-3	/	0
CSc1ccc(/C=C(\C(=O)O)c2ccc(S(=O)(=O)N3CCCC3)s2)cc1	1	-2	/	-3
COc1ccc(NC(=O)Cn2nnc(-c3ccccc3NC(=O)c3ccco3)n2)cc1	0	1	82*	-4
COc1cccc(-c2nc(CS(=O)(=O)CC(=O)Nc3cc(F)ccc3F)c(C)o2)c1	0	-1	/	0
N#Cc1c(-c2ccccc2)nc(SCc2cccc(Cl)c2)[nH]c1=O	0	1	/	-1
C=CCn1c(COc2cccc(C)c2C)nnc1SCC(=O)N1CCN(c2ccccc2)CC1	0	-5	71*	-1
Cc1ccc(NC(=O)c2cc(N(C)C)ccc2[P+](=O)O)cc1	1	1	91*	2
CC1CCc2nc(NC(=O)C3COc4ccccc4O3)sc2C1 (stereo not drawn)	-4	-9	79*	-6
COc1cccc(S(=O)(=O)NCc2ccc(C(=O)Nc3cccc(Cl)c3)cc2)c1	0	-4	71*	1
CCOC(=O)c1c(NC(=O)CN2C(=O)NC3(CCCCC3)C2=O)sc(C)c1-c1ccc(C)cc1	2	3	71*	3
CC(C)CN1Cc2ccccc2Oc2cc(Br)ccc2S1(=O)=O	/	-1	/	1
CC(C)N(CCNCC(O)COc1ccc(C(C)(C)c2ccccc2)cc1)C(C)C (stereo not drawn)	0	-3	4	2
CCCCCCNS(=O)(=O)c1ccc(Cl)s1	0	-2	87*	-2
CN1CCC(=C2c3ccccc3C(O)c3ccccc32)CC1 (stereo not drawn)	0	-1	-10	-1
CCOC(=O)c1sc(-c2ccc(Br)cc2)cc1N	-2	5	81*	4
O=C(Oc1nsnc1N1CCOCC1)N1CCCCC1	0	-2	/	-3
COc1ccccc1N1CCN(C(=O)c2ccc(C(C)(C)C)cc2)CC1	3	-1	96*	0
Cc1ccc([N+](=O)[O-])cc1N/C=C1\CCc2ccccc2C1=O	0	4	85*	13
CCCCOC(=O)c1ccc(NC(=O)Nc2ccc(OC)c(OC)c2)cc1	0	-6	83*	-2
Cc1nn(C)c(C)c1NS(=O)(=O)c1ccccc1Cl	1	1	/	-1
C/C(=N\NC(=O)COc1ccccc1-c1ccccc1)c1cccnc1	-1	-1	15	-1
CC(=O)N1c2ccc(S(=O)(=O)N3CCC(C(=O)Nc4cccc(C(F)(F)F)c4)CC3)cc2CC1C (stereo not drawn)	0	-5	/	4
O=C(c1cnn2c(C(F)F)cc(-c3ccccc3)nc12)N1CCN(Cc2ccc3c(c2)OCO3)CC1	1	1	/	0
Cc1nn2c(NCCCN(C)C)c3c(nc2c1-c1ccccc1)CCC3	0	2	93*	0
CC(/C=N/NC(=O)Cn1nccc1C)=C\c1ccc(C(C)C)cc1	0	-3	76*	7
Cc1ccc(NC2CCCN(C(=O)c3ccc(F)cc3)C2)cc1C (stereo not drawn)	-1	1	/	1
CS(=O)(=O)c1ccc2nc(NC(=O)Nc3cccc(Cl)c3)sc2c1	0	21	92*	6
